The source made the active and inactive calls. The calls are words filed in the database; no cut-off is given here.
Each compound was assayed on Candida albicans (assay: Antifungal activity against Candida albicans ATCC 10231 assessed as growth inhibition at 1000 ug/mL after 72 hrs by disk diffusion method). Conditions: not given.
Assay type: functional
Outline: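 Candida grown and kept on Sabouraud glucose agar plates. Compounds screened at a fixed 1000 µg/mL, with fluconazole as positive control. Plates incubated at 26 °C for 72 h, then zones of inhibition measured in mm.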

Q: Which “inhibition zone (IZ)” value does the source give for `N#Cc1c(N)c(Cl)c(Cl)c(C#N)c1Cl` here?
A: inactive

Q: Which “inhibition zone (IZ)” value does the source give for `N#Cc1c(F)c(F)c(F)c(C#N)c1F` here?
A: inactive

Q: For `N#Cc1c(Sc2ccccc2)c(F)c(Sc2ccccc2)c(C#N)c1Sc1ccccc1`, which “inhibition zone (IZ)” value is on record?
A: inactive

Q: Which “inhibition zone (IZ)” value does the source give for `COc1ccc(Nc2c(Cl)c(F)c(C#N)c(F)c2C#N)cc1` here?
A: inactive

Q: How did the “inhibition zone (IZ)” value turn out when `N#Cc1c(F)c(C#N)c(Sc2ccccc2)c(Cl)c1Sc1ccccc1` was run?
A: inactive

Q: How did the “inhibition zone (IZ)” value turn out when `N#Cc1c(F)c(Cl)c(F)c(C#N)c1F` was run?
A: inactive

Same assay, conditions: ATCC 10231, 72 h, read-out: IZ

Q: Which zone of inhibition at 1000 µg/mL does the source give for `N#Cc1c(Cl)c(Cl)c(Nc2ccccc2)c(C#N)c1Cl` here?
A: 15.3 mm

These compounds were tested on Pseudomonas aeruginosa (assay: Antibacterial activity against Pseudomonas aeruginosa ATCC 15442 assessed as growth inhibition at 1000 ug/mL after 24 hrs by disk diffusion method). Conditions: not given.
Assay type: functional

Q: With `N#Cc1c(N)c(Cl)c(Cl)c(C#N)c1Cl` as the compound, how does the “inhibition zone (IZ)” value read?
A: inactive

Q: How did the “inhibition zone (IZ)” value turn out when `N#Cc1c(Cl)c(Cl)c(Nc2ccccc2)c(C#N)c1Cl` was run?
A: inactive

Q: Which “inhibition zone (IZ)” value does the source give for `CN(C)CCCNc1c(F)c(N)c(C#N)c(F)c1C#N` here?
A: inactive

Q: `N#Cc1c(F)c(F)c(F)c(C#N)c1F` was tested. Which “inhibition zone (IZ)” value did it give?
A: inactive

Q: Which “inhibition zone (IZ)” value does the source give for `N#Cc1c(Sc2ccccc2)c(F)c(Sc2ccccc2)c(C#N)c1Sc1ccccc1` here?
A: inactive

Q: `CCCSc1c(F)c(N)c(C#N)c(SCCC)c1C#N` was tested. Which “inhibition zone (IZ)” value did it give?
A: inactive

Q: `COc1ccc(Nc2c(Cl)c(F)c(C#N)c(F)c2C#N)cc1` was tested. Which “inhibition zone (IZ)” value did it give?
A: inactive

Q: Which “inhibition zone (IZ)” value does the source give for `N#Cc1c(N)c(Cl)c(N2CCCCC2)c(C#N)c1N1CCCCC1` here?
A: inactive

Q: How did the “inhibition zone (IZ)” value turn out when `N#Cc1c(F)c(C#N)c(Sc2ccccc2)c(Cl)c1Sc1ccccc1` was run?
A: inactive

Q: How did the “inhibition zone (IZ)” value turn out when `N#Cc1c(F)c(Cl)c(F)c(C#N)c1F` was run?
A: inactive

Q: For `CN(C)CCCNc1c(Cl)c(N)c(C#N)c(F)c1C#N`, which “inhibition zone (IZ)” value is on record?
A: inactive

Q: How did the “inhibition zone (IZ)” value turn out when `N#Cc1c(N)c(Sc2ccccc2)c(Sc2ccccc2)c(C#N)c1Sc1ccccc1` was run?
A: inactive

What follows are compounds tested on Escherichia coli (assay: Antibacterial activity against Escherichia coli ATCC 8099 assessed as growth inhibition at 1000 ug/mL after 24 hrs by disk diffusion method). Conditions: not given.
Assay type: functional

Q: How did the “inhibition zone (IZ)” value turn out when `N#Cc1c(N)c(Cl)c(Cl)c(C#N)c1Cl` was run?
A: inactive

Q: Which “inhibition zone (IZ)” value does the source give for `N#Cc1c(Cl)c(Cl)c(Nc2ccccc2)c(C#N)c1Cl` here?
A: inactive

Q: For `CN(C)CCCNc1c(F)c(N)c(C#N)c(F)c1C#N`, which “inhibition zone (IZ)” value is on record?
A: inactive

Q: For `N#Cc1c(F)c(F)c(F)c(C#N)c1F`, which “inhibition zone (IZ)” value is on record?
A: inactive

Q: `N#Cc1c(Sc2ccccc2)c(F)c(Sc2ccccc2)c(C#N)c1Sc1ccccc1` was tested. Which “inhibition zone (IZ)” value did it give?
A: inactive

Q: With `CCCSc1c(F)c(N)c(C#N)c(SCCC)c1C#N` as the compound, how does the “inhibition zone (IZ)” value read?
A: inactive

Q: For `COc1ccc(Nc2c(Cl)c(F)c(C#N)c(F)c2C#N)cc1`, which “inhibition zone (IZ)” value is on record?
A: inactive

Q: Which “inhibition zone (IZ)” value does the source give for `N#Cc1c(N)c(Cl)c(N2CCCCC2)c(C#N)c1N1CCCCC1` here?
A: inactive

Q: How did the “inhibition zone (IZ)” value turn out when `N#Cc1c(F)c(C#N)c(Sc2ccccc2)c(Cl)c1Sc1ccccc1` was run?
A: inactive

Q: How did the “inhibition zone (IZ)” value turn out when `N#Cc1c(F)c(Cl)c(F)c(C#N)c1F` was run?
A: inactive

Q: `CN(C)CCCNc1c(Cl)c(N)c(C#N)c(F)c1C#N` was tested. Which “inhibition zone (IZ)” value did it give?
A: inactive

Q: `N#Cc1c(N)c(Sc2ccccc2)c(Sc2ccccc2)c(C#N)c1Sc1ccccc1` was tested. Which “inhibition zone (IZ)” value did it give?
A: inactive

What follows are compounds tested on Staphylococcus aureus (assay: Antibacterial activity against Staphylococcus aureus ATCC 6538 assessed as growth inhibition at 1000 ug/mL after 24 hrs by disk diffusion method). Conditions: not given.
Assay type: functional

Q: Which “inhibition zone (IZ)” value does the source give for `N#Cc1c(N)c(Cl)c(Cl)c(C#N)c1Cl` here?
A: inactive

Q: With `N#Cc1c(Cl)c(Cl)c(Nc2ccccc2)c(C#N)c1Cl` as the compound, how does the “inhibition zone (IZ)” value read?
A: inactive

Q: Which “inhibition zone (IZ)” value does the source give for `N#Cc1c(F)c(F)c(F)c(C#N)c1F` here?
A: inactive

Q: `N#Cc1c(Sc2ccccc2)c(F)c(Sc2ccccc2)c(C#N)c1Sc1ccccc1` was tested. Which “inhibition zone (IZ)” value did it give?
A: inactive

Q: With `COc1ccc(Nc2c(Cl)c(F)c(C#N)c(F)c2C#N)cc1` as the compound, how does the “inhibition zone (IZ)” value read?
A: inactive

Q: How did the “inhibition zone (IZ)” value turn out when `N#Cc1c(N)c(Cl)c(N2CCCCC2)c(C#N)c1N1CCCCC1` was run?
A: inactive

Q: `N#Cc1c(F)c(C#N)c(Sc2ccccc2)c(Cl)c1Sc1ccccc1` was tested. Which “inhibition zone (IZ)” value did it give?
A: inactive

Q: For `N#Cc1c(F)c(Cl)c(F)c(C#N)c1F`, which “inhibition zone (IZ)” value is on record?
A: inactive

Q: Which “inhibition zone (IZ)” value does the source give for `N#Cc1c(N)c(Sc2ccccc2)c(Sc2ccccc2)c(C#N)c1Sc1ccccc1` here?
A: inactive

Same assay, conditions: ATCC 6538, 24 h, read-out: IZ

Q: For `CN(C)CCCNc1c(F)c(N)c(C#N)c(F)c1C#N`, which zone of inhibition at 1000 µg/mL is on record?
A: 7 mm

Q: `CCCSc1c(F)c(N)c(C#N)c(SCCC)c1C#N` was tested. Which zone of inhibition at 1000 µg/mL did it give?
A: 7.9 mm

Q: For `CN(C)CCCNc1c(Cl)c(N)c(C#N)c(F)c1C#N`, which zone of inhibition at 1000 µg/mL is on record?
A: 14.2 mm

Each compound was assayed on Bacillus cereus (assay: Antibacterial activity against Bacillus cereus ATCC 14579 assessed as growth inhibition at 1000 ug/mL after 24 hrs by disk diffusion method). Conditions: not given.
Assay type: functional

Q: With `N#Cc1c(N)c(Cl)c(Cl)c(C#N)c1Cl` as the compound, how does the “inhibition zone (IZ)” value read?
A: inactive

Q: For `N#Cc1c(Cl)c(Cl)c(Nc2ccccc2)c(C#N)c1Cl`, which “inhibition zone (IZ)” value is on record?
A: inactive

Q: `N#Cc1c(F)c(F)c(F)c(C#N)c1F` was tested. Which “inhibition zone (IZ)” value did it give?
A: inactive

Q: For `N#Cc1c(N)c(Cl)c(N2CCCCC2)c(C#N)c1N1CCCCC1`, which “inhibition zone (IZ)” value is on record?
A: inactive

Q: How did the “inhibition zone (IZ)” value turn out when `N#Cc1c(F)c(C#N)c(Sc2ccccc2)c(Cl)c1Sc1ccccc1` was run?
A: inactive

Q: For `N#Cc1c(F)c(Cl)c(F)c(C#N)c1F`, which “inhibition zone (IZ)” value is on record?
A: inactive

Q: Which “inhibition zone (IZ)” value does the source give for `N#Cc1c(N)c(Sc2ccccc2)c(Sc2ccccc2)c(C#N)c1Sc1ccccc1` here?
A: inactive

Same assay, conditions: ATCC 14579, 24 h, read-out: IZ

Q: How did the zone of inhibition at 1000 µg/mL turn out when `CN(C)CCCNc1c(F)c(N)c(C#N)c(F)c1C#N` was run?
A: 7.1 mm

Q: With `N#Cc1c(Sc2ccccc2)c(F)c(Sc2ccccc2)c(C#N)c1Sc1ccccc1` as the compound, how does the zone of inhibition at 1000 µg/mL read?
A: 9.8 mm

Q: With `CCCSc1c(F)c(N)c(C#N)c(SCCC)c1C#N` as the compound, how does the zone of inhibition at 1000 µg/mL read?
A: 7.4 mm

Q: With `COc1ccc(Nc2c(Cl)c(F)c(C#N)c(F)c2C#N)cc1` as the compound, how does the zone of inhibition at 1000 µg/mL read?
A: 6.8 mm

Q: With `CN(C)CCCNc1c(Cl)c(N)c(C#N)c(F)c1C#N` as the compound, how does the zone of inhibition at 1000 µg/mL read?
A: 15 mm
